Data from ChEMBL document CHEMBL1137343, “4-arylazo-3,5-diamino-1H-pyrazole CDK inhibitors: SAR study, crystal structure in complex with CDK2, selectivity, and cellular effects” (J Med Chem, 2006).
Activity calls are given as the source filed them. No cut-off for these calls is given here.

Experiments:
[1] = biological target: CDK9/cyclin T1 (Homo sapiens) (UniProt O60563+P50750); assay: Activity of CDK9/Cyclin T1 at 10 uM; format: protein-complex assay
[2] = system: HT-29; assay: Inhibition of CEA mRNA synthesis in HT29 cells measured as number of copies per 10^6 cells by RT PCR at 50 uM after 6 hrs; format: functional, Homo sapiens
How it was run: (§1)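 HT-29 cells were treated 3, 6 or 12 h; total RNA extracted with TRI reagent. 3 µg RNA reverse-transcribed with random primers and M-MLV RT at 42 °C for 60 min. CEA transcripts quantified by TaqMan real-time PCR: 50 cycles of 95 °C 15 s and 65 °C 15 s. Absolute copies came from amplicon standards of 30 to 10^6 copies, expressed per 10^6 cells. Samples run in duplicate PCR; values average of four determinations ± SD.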

[3] = system: HT-29; assay: Cell cycle arrest in HT29 cells by accumulation at S phase at 50 uM after 12 hrs; format: functional, Homo sapiens
How it was run: (§2)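 Subconfluent, asynchronous HT-29 cells were treated 3, 6 or 12 h, then pulsed with 10 µM BrdU for 30 min at 37 °C. Cells were fixed in ice-cold 70% ethanol, DNA denatured in 2 M HCl and neutralised with borate. Staining used FITC anti-BrdU, then propidium iodide (0.1 mg/mL) with RNase A. Analysis by flow cytometry with 488 nm laser.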

[4] = biological target: T1, Cyclin-dependent kinase 2/cyclin E (Homo sapiens, UniProt P24941); assay: Inhibition of CDK2/Cyclin E in presence of 100 uM ATP; format: protein-complex assay
[5] = biological target: Cyclin-dependent kinase 2/cyclin A (Homo sapiens, UniProt P24941); assay: Inhibition of CDK2/Cyclin A in presence of 100 uM ATP; format: protein-complex assay
[6] = system: HT-29; assay: Cell cycle arrest in HT29 cells by accumulation at G0/G1 phase at 50 uM after 6 hrs; format: functional, Homo sapiens; how it was run: as §2
[7] = biological target: Cyclin-dependent kinase 7/ cyclin H (Homo sapiens, UniProt P50613); assay: Inhibition of CDK7/Cyclin H in presence of 100 uM ATP; format: protein-complex assay
[8] = biological target: Glycogen synthase kinase-3 beta (Homo sapiens) (UniProt P49841); assay: Activity of GSK3-beta at 10 uM
How it was run: (§3)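 Radiometric kinase assay at 10 µM inhibitor, run in duplicate. c-Abl, CHK1, GSK3β, p70S6K, PKA and PKBα were run in 8 mM MOPS pH 7.0 with 0.2 mM EDTA. MAPK1 and SAPK2α were run in 25 mM Tris pH 7.5 with 0.02 mM EGTA. CK2 was run in 20 mM HEPES pH 7.6, 0.15 M NaCl, 0.1 mM EDTA, 2 mM DTT and 0.1% Triton X-100. All had 10 mM Mg-acetate, 10 µM ATP, [γ-33P]ATP and a peptide substrate; 40 min; H3PO4 stop; P30 filter; scintillation counting.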

[9] = system: HT-29; assay: Cell cycle arrest in HT29 cells by accumulation at S phase at 50 uM after 6 hrs; format: functional, Homo sapiens; how it was run: as §2
[10] = system: MCF7; assay: Increase in p21 WAF1 expression level in MCF7 cells at 50 uM after 24 hrs; format: functional, cell-based; details: Homo sapiens
How it was run: (§4)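 MCF7 cells were treated 24 h, lysed in Laemmli buffer and run on 10% SDS-PAGE. Proteins were blotted to nitrocellulose; loading checked with Ponceau-S; blocked with 5% milk in PBS-Tween. Specific antibodies applied overnight (pRb phosphosites Ser780, Ser807, Thr821; p53; p21WAF1), then peroxidase secondary at 1:2000 with ECL detection.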

[11] = biological target: T1, Cyclin-dependent kinase 2/cyclin E; assay: Inhibition of CDK2/Cyclin E; format: protein-complex assay; details: read-out: Ki app
How it was run: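 CDK2-cyclin E made in Sf9 insect cells co-infected with baculoviral constructs, purified on NiNTA. Assayed with 1 mg/mL histone H1, 15 µM ATP plus 0.05 µCi [γ-33P]ATP, in 50 mM HEPES, 10 mM MgCl2, 5 mM EGTA, 10 mM 2-glycerolphosphate, 1 mM NaF, 1 mM DTT, pH 7.4. Activity expressed as percentage of maximum; IC50 taken from dose-response curves.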

[12] = system: HT-29; assay: Inhibition of EpCAM mRNA synthesis in HT29 cells measured as number of copies per 10^6 cells by RT PCR at 50 uM after 6 hrs; format: functional, Homo sapiens
How it was run: (§5)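 HT-29 cells (5 × 10⁶) treated for 3, 6 or 12 h; total RNA extracted with TRI reagent, 3 µg reverse transcribed with random primers and M-MLV RT (42 °C, 60 min). Absolute transcript copies quantified by TaqMan real-time PCR, 50 cycles, against diluted gene-specific amplicon standards (30–1 000 000 copies); duplicate PCR per sample; values are means of four determinations ± SD.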

[13] = biological target: Mitogen-activated protein kinase 14 (Homo sapiens) (UniProt Q16539); assay: Activity of SAPK2-alpha at 10 uM; how it was run: as §3
[14] = system: HT-29; assay: Inhibition of EpCAM mRNA synthesis in HT29 cells measured as number of copies per 10^6 cells by RT PCR at 50 uM after 3 hrs; format: functional, Homo sapiens; how it was run: as §5
[15] = biological target: Cyclin-dependent kinase 2/cyclin E (Homo sapiens) (UniProt P24864+P24941+O96020); assay: Activity of CDK2/Cyclin E at 10 uM; format: protein-complex assay
[16] = biological target: Ribosomal protein S6 kinase (P70S6K) (Homo sapiens) (UniProt Q9UBS0+P23443); assay: Activity of P70S6K at 10 uM; format: protein-complex assay; how it was run: as §3
[17] = biological target: Cyclin-dependent kinase 1/cyclin B (Homo sapiens, UniProt P06493); assay: Inhibition of CDK1/Cyclin B in presence of 100 uM ATP; format: protein-complex assay
[18] = system: MCF7; assay: Decrease in pRb phosphorylation in MCF7 cells after 24 hrs at 25 uM; format: functional, cell-based; details: Homo sapiens; how it was run: as §4
[19] = system: HT-29; assay: Cell cycle arrest in HT29 cells by accumulation at G2/M phase at 50 uM after 12 hrs; format: functional, Homo sapiens; how it was run: as §2
[20] = biological target: Serine/threonine-protein kinase Chk1 (Homo sapiens) (UniProt O14757); assay: Activity of CHK1 at 10 uM; how it was run: as §3
[21] = biological target: Cyclin-dependent kinase 4/cyclin D1 (Homo sapiens, UniProt P11802); assay: Inhibition of CDK4/Cyclin D1 in presence of 100 uM ATP; format: protein-complex assay
[22] = system: HT-29; assay: Inhibition of CEA mRNA synthesis in HT29 cells measured as number of copies per 10^6 cells by RT PCR at 50 uM after 12 hrs; format: functional, Homo sapiens; how it was run: as §1
[23] = biological target: Casein kinase II (Homo sapiens) (UniProt P67870+P68400+P19784); assay: Activity of CK2 at 10 uM; format: protein-complex assay; how it was run: as §3
[24] = system: MCF7; assay: Increase in p53 expression level in MCF7 cells at 50 uM after 24 hrs; format: functional, cell-based; details: Homo sapiens; how it was run: as §4
[25] = biological target: RAC-alpha serine/threonine-protein kinase (Homo sapiens) (UniProt P31749); assay: Activity of PKBalpha at 10 uM; how it was run: as §3
[26] = system: MCF7; assay: Increase in p53 expression level in MCF7 cells at 100 uM after 24 hrs; format: functional, cell-based; details: Homo sapiens; how it was run: as §4
[27] = system: HT-29; assay: Cell cycle arrest in HT29 cells by accumulation at S phase at 50 uM after 3 hrs; format: functional, Homo sapiens; how it was run: as §2
[28] = biological target: T1, Cyclin-dependent kinase 2/cyclin E; assay: Inhibition of CDK2/Cyclin E in presence of 15 uM ATP; format: protein-complex assay

Sequence of Cyclin-dependent kinase 7/ cyclin H (P51946 whole entry): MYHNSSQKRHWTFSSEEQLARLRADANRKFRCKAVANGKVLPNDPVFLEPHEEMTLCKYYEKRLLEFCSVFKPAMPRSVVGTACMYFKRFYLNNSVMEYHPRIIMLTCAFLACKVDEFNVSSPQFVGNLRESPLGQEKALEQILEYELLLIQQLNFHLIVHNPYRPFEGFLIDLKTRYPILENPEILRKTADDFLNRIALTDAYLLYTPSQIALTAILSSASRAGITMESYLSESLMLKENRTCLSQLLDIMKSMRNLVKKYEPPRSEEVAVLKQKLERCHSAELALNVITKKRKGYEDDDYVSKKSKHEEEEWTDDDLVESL
Sequence of Cyclin-dependent kinase 7/ cyclin H (P50613 whole entry): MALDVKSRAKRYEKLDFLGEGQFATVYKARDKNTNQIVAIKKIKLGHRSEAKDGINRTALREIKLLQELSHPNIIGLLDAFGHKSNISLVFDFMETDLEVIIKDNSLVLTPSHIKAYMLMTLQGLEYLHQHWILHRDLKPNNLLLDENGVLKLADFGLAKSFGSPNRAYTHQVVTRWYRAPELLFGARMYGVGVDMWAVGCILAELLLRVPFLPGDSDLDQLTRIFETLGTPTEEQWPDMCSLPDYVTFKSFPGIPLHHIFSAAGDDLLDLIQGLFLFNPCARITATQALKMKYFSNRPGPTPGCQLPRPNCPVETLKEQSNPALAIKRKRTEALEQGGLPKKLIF
Sequence of Glycogen synthase kinase-3 beta (Homo sapiens) (P49841 whole entry, looked up): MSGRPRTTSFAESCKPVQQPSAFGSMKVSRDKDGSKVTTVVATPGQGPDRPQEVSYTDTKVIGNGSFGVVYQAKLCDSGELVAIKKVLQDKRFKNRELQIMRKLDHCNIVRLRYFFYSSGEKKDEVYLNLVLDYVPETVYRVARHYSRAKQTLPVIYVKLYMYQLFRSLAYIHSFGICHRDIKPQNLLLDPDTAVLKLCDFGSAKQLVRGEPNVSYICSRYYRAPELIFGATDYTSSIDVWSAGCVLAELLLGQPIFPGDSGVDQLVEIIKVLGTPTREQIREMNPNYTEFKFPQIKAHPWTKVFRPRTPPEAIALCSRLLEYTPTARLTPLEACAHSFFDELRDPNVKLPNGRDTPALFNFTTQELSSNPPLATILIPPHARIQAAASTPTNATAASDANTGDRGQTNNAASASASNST
Sequence of Mitogen-activated protein kinase 14 (Homo sapiens) (Q16539 whole entry): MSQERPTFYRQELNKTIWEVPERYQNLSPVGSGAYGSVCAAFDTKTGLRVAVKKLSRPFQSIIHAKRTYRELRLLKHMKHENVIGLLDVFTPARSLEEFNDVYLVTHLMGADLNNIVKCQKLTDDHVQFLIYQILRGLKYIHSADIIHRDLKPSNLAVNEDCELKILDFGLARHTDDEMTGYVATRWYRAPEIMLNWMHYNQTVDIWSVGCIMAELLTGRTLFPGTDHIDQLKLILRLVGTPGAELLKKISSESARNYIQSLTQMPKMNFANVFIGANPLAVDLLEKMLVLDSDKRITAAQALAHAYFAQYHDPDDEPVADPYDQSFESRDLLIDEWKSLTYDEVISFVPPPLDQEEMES
Sequence of Serine/threonine-protein kinase Chk1 (Homo sapiens) (O14757 whole entry): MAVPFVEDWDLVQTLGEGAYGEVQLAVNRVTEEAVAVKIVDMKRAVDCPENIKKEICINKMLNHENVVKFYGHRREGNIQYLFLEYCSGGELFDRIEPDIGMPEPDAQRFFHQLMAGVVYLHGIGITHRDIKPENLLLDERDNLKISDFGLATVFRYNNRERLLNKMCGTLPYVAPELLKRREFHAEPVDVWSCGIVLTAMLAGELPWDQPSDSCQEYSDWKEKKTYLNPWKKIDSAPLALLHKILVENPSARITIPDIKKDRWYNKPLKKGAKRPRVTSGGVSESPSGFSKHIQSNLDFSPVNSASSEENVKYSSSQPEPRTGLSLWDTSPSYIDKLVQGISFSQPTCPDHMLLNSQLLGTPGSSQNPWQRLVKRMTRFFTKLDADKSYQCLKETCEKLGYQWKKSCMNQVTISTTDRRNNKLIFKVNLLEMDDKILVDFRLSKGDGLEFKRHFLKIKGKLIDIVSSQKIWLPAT
Sequence of RAC-alpha serine/threonine-protein kinase (Homo sapiens) (P31749 whole entry): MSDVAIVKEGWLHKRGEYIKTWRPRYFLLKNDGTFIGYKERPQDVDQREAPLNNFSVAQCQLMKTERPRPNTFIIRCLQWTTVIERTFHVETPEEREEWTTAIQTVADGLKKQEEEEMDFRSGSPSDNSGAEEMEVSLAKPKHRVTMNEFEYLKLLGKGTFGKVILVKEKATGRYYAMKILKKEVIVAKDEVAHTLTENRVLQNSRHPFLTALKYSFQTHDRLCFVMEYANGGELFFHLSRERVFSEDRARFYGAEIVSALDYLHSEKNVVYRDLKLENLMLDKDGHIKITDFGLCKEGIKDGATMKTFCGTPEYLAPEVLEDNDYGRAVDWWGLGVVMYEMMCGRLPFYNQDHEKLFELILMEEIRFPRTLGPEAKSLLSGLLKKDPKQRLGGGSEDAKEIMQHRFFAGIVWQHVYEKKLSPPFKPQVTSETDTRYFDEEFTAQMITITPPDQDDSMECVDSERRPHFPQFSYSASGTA
Sequence of Cyclin-dependent kinase 4/cyclin D1 (P11802 whole entry): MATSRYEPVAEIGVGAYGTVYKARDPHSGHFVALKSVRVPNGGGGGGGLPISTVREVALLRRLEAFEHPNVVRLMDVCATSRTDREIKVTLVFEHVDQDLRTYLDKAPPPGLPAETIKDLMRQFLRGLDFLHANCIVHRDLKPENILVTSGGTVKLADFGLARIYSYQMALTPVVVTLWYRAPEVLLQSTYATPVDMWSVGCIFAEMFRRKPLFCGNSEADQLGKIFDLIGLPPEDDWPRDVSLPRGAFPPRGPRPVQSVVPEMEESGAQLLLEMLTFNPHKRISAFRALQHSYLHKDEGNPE
Sequence of Cyclin-dependent kinase 4/cyclin D1 (P24385 whole entry, further chain): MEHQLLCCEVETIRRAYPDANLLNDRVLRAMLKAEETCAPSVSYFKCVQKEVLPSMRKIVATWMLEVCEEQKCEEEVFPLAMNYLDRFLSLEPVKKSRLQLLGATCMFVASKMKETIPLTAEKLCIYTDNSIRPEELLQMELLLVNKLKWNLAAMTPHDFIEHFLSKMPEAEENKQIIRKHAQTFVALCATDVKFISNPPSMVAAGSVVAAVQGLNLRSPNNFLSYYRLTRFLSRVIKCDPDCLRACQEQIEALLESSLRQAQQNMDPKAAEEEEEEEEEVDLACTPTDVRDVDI

`Nc1n[nH]c(N)c1/N=N/c1ccc(O)cc1` gave a residual activity [1] of 6.9%, an Activity [2] of 22620 and an Activity [3] of 66%. It also gave an IC50 [4] of 20 µM, an IC50 [5] of 69 µM and an Activity [6] of 35.9%. For the same compound, the IC50 [7] was 26 µM, the residual activity [8] was 81% and the Activity [9] was 54.2%. The Activity [10] was “Active”, the Ki [11] was 13.3 µM and the Activity [12] was 5069600. For the same compound, the residual activity [13] was 82%, the Activity [14] was 6047138 and the residual activity [15] was 31%. The residual activity [16] was 51%, the IC50 [17] was 44 µM and the Activity [18] was “Active”. It also gave an Activity [19] of 6.8%, a residual activity [20] of 89% and an IC50 [21] of 13.5 µM. The Activity [22] was 12005, the residual activity [23] was 65% and the Activity [24] was “Active”. The residual activity [25] was 100%, the Activity [26] was “Active” and the Activity [27] was 55.7%. For the same compound, the IC50 [28] was 3.5 µM.
